These results are taken from ChEMBL document CHEMBL1131831, “A rapid method to identify exo-protease inhibitors” (Bioorg Med Chem Lett, 1999).

Data set [1] can be described thus: Ratio of proteolysis rate constant (Kcat) to that of proteolysis constant (Km) was determined. An outline of the steps:
(§1)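 Porcine pancreatic trypsin (type IX), porcine pancreatic kallikrein, bovine spleen cathepsin B and porcine pancreatic elastase, each enzyme added to 12 µM substrate solution over mineral oil, shaken at 37 °C. Buffers: trypsin 10 mM Tris-HCl pH 7.8; kallikrein 50 mM Tris pH 9.0; cathepsin B 100 mM potassium phosphate pH 6.0; elastase 10 mM Tris-HCl pH 7.5. Released fluorophore in the oil is diluted with n-heptane and quantified at 424 nm against oil absorbance at 272 nm.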

In data set [2] the target is T1, Neutrophil elastase (Homo sapiens) (UniProt P08246).
T1 sequence (whole entry): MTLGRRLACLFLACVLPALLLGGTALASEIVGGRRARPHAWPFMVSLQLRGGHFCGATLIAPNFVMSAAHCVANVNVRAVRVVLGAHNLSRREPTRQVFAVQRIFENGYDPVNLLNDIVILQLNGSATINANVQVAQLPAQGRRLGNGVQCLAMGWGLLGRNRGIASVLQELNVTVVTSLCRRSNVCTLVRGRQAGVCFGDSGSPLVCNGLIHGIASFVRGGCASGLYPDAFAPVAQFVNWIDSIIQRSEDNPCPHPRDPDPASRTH
Description: Proteolysis rate constant (Kcat), when mixed with human leukocyte elastase (HLE)enzyme for the conversion of water-soluble compound to fluorescent oil-soluble compound. An outline of the steps: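 Human leukocyte elastase (1 unit = 1.2 µg; releases 1 µmol/min p-nitrophenol from N-t-BOC-L-alanine-p-nitrophenyl ester, pH 6.5, 37 °C) in 50 mM NaOAc, 100 mM NaCl, 8 mM NaN3 pH 6.0. Enzyme mixed with 12 µM substrate in buffer under a trace mineral-oil layer, shaken at 37 °C. Released fluorophore extracted into oil, diluted with n-heptane, quantified by absorbance at 424 nm against oil at 272 nm.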

Data set [3] deals with CN(C(=O)[C@@H](CCCCC(=N)N)NC(=O)[C@H](CCCCC(=N)N)NC(=O)OCc1ccccc1)c1ccc(C#C/C=C/c2ccc([N+](=O)[O-])c(O)c2)cc1. Description: Proteolysis constant (Km), when mixed with Cathepsin B enzyme for the conversion of water-soluble compound to fluorescent oil-soluble compound. An outline of the steps:
as §1

The target of data set [4] is T2, Chymotrypsin-like elastase family member 2A (Sus scrofa) (UniProt P08419).
T2 sequence (whole entry): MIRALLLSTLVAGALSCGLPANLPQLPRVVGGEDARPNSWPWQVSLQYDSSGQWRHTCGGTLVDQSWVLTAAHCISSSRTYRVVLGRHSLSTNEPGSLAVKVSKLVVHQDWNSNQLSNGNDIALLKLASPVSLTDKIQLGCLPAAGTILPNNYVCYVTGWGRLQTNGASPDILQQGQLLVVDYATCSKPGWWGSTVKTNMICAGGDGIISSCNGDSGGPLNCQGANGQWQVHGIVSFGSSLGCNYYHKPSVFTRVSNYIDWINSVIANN
Briefly: Proteolysis rate constant (Kcat), when mixed with elastase enzyme for the conversion of water-soluble compound to fluorescent oil-soluble compound. An outline of the steps: as §1

Regarding `CC(C)C[C@H](NC(=O)[C@H](N)Cc1ccc(O)cc1)C(=O)N[C@@H](C(=O)N(C)c1ccc(C#C/C=C/c2ccc([N+](=O)[O-])c(O)c2)cc1)C(C)C`, the k cat/Km in data set [1] came out at 225000 M⁻¹ s⁻¹. In data set [2], this molecule displayed a k cat of 3.6 s⁻¹.
Cathepsin B (Bos taurus), P07688: in data set [3], the Km – broadly, the substrate concentration at which the rate is half of its maximum – was 129 µM.
Consider `COCCOCCOCCOCCOC(=O)N[C@@H](C)C(=O)N[C@H](C)C(=O)N(C)c1ccc(C#C/C=C/c2ccc([N+](=O)[O-])c(O)c2)cc1`, for which, in data set [1], the k cat/Km was 446000 M⁻¹ s⁻¹. This molecule displayed a k cat in data set [4] of 145 s⁻¹.
